Reference: ChEMBL document CHEMBL1268899, “Discovery of potent and selective inhibitors of human reticulocyte 15-lipoxygenase-1” (J Med Chem, 2010)
Values belong to the compound of their own block, whether it stands above or below them. Calls of active or inactive are those of the source. No cut-off for these calls is given here.

Columns and labels:
[1] = target: T1, Polyunsaturated fatty acid lipoxygenase ALOX15 (Homo sapiens, UniProt P16050); test: Inhibition of human N-terminal His6-tagged reticulocyte 15-lipoxygenase-1 after 15 mins by UV-vis spectrophotometer analysis; conditions: for Ki: read-out: Ki(app)
T1 sequence (P16050 whole entry): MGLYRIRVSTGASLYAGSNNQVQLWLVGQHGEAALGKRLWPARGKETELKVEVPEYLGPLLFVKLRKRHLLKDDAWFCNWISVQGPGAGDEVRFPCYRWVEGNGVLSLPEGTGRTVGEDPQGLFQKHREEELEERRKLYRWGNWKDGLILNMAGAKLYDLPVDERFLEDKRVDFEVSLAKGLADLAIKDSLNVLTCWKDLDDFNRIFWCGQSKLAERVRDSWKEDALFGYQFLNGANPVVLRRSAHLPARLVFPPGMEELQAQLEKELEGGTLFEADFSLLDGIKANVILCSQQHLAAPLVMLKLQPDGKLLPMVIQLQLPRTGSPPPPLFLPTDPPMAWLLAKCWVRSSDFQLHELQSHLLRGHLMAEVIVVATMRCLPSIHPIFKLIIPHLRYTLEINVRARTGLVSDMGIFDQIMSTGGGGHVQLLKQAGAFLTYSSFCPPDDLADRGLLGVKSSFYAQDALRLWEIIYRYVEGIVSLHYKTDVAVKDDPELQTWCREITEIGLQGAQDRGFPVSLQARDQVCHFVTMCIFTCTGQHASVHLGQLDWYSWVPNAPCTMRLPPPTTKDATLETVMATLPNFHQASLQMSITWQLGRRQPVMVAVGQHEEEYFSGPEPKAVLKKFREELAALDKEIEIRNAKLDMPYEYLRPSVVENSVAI

[2] = Solubility of the compound; assay type: physicochemical
[3] = target: T2, Polyunsaturated fatty acid lipoxygenase ALOX12 (Homo sapiens, UniProt P18054); test: Inhibition of human N-terminal His6-tagged platelet 12-lipoxygenase after 15 mins by UV-vis spectrophotometer analysis
T2 sequence (P18054 whole entry): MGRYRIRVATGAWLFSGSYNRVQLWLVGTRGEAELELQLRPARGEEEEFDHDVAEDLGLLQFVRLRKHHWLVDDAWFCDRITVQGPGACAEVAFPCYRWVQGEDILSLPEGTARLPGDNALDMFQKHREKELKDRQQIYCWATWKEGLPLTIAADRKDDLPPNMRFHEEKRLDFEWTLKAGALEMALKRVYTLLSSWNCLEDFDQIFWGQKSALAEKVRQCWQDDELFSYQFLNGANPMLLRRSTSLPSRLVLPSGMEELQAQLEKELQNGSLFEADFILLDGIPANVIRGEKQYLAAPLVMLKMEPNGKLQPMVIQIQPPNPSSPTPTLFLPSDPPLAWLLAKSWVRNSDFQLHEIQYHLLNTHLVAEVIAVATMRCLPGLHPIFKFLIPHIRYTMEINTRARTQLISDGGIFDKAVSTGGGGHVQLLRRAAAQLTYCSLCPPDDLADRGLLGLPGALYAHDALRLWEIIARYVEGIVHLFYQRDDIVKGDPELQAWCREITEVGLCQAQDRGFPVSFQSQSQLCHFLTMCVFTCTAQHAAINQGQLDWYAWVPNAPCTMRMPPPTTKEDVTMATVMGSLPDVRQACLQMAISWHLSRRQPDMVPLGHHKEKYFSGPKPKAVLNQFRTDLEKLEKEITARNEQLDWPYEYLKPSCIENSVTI

[4] = target: T3, Polyunsaturated fatty acid lipoxygenase ALOX15B (Homo sapiens, UniProt O15296); test: Inhibition of human N-terminal His6-tagged epithelial 15-lipoxygenase-2 after 15 mins by UV-vis spectrophotometer analysis
T3 sequence (O15296 whole entry): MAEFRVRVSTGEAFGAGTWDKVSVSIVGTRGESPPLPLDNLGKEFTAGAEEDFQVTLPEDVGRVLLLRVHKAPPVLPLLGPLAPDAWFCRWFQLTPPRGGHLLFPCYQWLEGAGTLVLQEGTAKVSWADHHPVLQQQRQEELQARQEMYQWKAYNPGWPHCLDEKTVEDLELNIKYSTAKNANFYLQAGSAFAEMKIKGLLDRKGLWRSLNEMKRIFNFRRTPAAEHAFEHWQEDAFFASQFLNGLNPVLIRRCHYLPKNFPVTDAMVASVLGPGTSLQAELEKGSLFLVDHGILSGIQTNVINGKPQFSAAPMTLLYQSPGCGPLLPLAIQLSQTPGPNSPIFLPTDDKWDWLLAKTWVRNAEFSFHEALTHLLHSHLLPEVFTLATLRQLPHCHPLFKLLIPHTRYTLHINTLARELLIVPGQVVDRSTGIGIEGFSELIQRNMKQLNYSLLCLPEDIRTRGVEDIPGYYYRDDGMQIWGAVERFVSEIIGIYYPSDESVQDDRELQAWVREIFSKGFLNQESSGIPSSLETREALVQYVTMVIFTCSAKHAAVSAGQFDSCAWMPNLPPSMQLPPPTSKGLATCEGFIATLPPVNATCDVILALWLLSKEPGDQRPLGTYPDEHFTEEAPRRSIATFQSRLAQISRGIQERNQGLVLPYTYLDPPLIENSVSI

[5] = species: Homo sapiens; test: Selectivity ratio of IC50 for human N-terminal His6-tagged platelet 12-lipoxygenase over IC50 for human N-terminal His6-tagged reticulocyte 15-lipoxygenase-1
[6] = target: T4, Polyunsaturated fatty acid 5-lipoxygenase (Homo sapiens, UniProt P09917); test: Inhibition of human 5-lipoxygenase after 15 mins by UV-vis spectrophotometer analysis
T4 sequence (P09917 whole entry): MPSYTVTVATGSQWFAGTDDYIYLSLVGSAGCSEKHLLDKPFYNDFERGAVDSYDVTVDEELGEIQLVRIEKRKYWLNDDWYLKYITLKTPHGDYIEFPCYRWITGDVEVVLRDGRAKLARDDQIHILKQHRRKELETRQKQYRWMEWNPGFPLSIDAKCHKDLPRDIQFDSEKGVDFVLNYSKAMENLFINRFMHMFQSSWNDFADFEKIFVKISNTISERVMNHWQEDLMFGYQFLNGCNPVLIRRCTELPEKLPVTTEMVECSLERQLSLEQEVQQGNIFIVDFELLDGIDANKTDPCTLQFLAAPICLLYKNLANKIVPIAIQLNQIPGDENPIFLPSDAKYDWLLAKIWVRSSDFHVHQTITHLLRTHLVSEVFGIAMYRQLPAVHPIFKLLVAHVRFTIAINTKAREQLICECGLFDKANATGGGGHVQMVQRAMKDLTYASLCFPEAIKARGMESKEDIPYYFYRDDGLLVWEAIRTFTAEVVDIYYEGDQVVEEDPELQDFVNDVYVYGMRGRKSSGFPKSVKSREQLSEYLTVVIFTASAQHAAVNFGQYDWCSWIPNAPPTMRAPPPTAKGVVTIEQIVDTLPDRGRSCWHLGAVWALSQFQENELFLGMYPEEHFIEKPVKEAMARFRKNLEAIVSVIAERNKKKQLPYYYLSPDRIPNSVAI

[7] = species: Homo sapiens; test: Selectivity ratio of IC50 for human N-terminal His6-tagged epithelial 15-lipoxygenase-2 over IC50 for human N-terminal His6-tagged reticulocyte 15-lipoxygenase-1
[8] = species: Homo sapiens; test: Selectivity ratio of IC50 for human COX2 over IC50 for human N-terminal His6-tagged reticulocyte 15-lipoxygenase-1
Procedure, shortened: (§1)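 COX inhibition: ~2 μg ovine COX-1 or human COX-2 preincubated 20 min with inhibitor, then added to 0.1 M Tris-HCl pH 8.0, 5 mM EDTA, 2 mM phenol, 1 μM hematin, 100 μM arachidonic acid at 37 °C; oxygen consumption via oxygen electrode; ibuprofen and DMSO as controls.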

[9] = Selectivity ratio of IC50 for ovine COX1 over IC50 for human N-terminal His6-tagged reticulocyte 15-lipoxygenase-1; procedure, shortened: as §1
[10] = test system: Radical scavenging activity; test: Antioxidant activity assessed as DPPH free radical scavenging activity at 5 uM; assay type: functional
[11] = target: T1, Polyunsaturated fatty acid lipoxygenase ALOX15; test: Inhibition of human N-terminal His6-tagged reticulocyte 15-lipoxygenase-1 catalytic site assessed as 15-HPETE formation by Michaelis-Menten equation analysis
[12] = target: T1, Polyunsaturated fatty acid lipoxygenase ALOX15; test: Inhibition of human N-terminal His6-tagged reticulocyte 15-lipoxygenase-1 allosteric site assessed as 15-HPETE formation by Michaelis-Menten equation analysis

SMILES: O=C(OCC#CCSc1nnc(-c2cccc3ccccc23)s1)c1cccs1
solubility [2]: Insoluble

SMILES: O=C(OCC#CCSc1nnc(-c2cc3ccccc3cc2O)o1)c1ccc(F)cc1
solubility [2]: Insoluble

SMILES: O=C(OCC#CCSc1nnc(-c2cccc3ccccc23)o1)c1ccsc1
IC50 [3]: > 100 µM | IC50 [4]: > 100 µM | IC50 [6]: > 15 µM

SMILES: O=C(OCC#CCSc1nnc(-c2cccc3ccccc23)o1)c1sc2ccccc2c1Cl
Activity [10]: inactive

SMILES: O=C(OCC#CCSc1nnc(-c2cccc3ccccc23)o1)c1cnc[nH]1
Ki [1]: 1.4 µM | Ki [11]: 0.87 µM | Ki [12]: 8.1 µM

SMILES: O=C(OCc1ccc(CSc2nnc(-c3cccc4ccccc34)o2)cc1)c1ccc(F)cc1
Ki [1]: > 70 µM

SMILES: OCC#CCSc1nnc(-c2cccc3ccccc23)o1
Ki [1]: 3.5 µM

SMILES: O=C(OCC#CCSc1nnc(-c2cccc3ccccc23)o1)c1ccc(OC(F)F)cc1
Ki [1]: < 0.01 µM

Second part, led by results:

Ki [1]: < 0.01 µM
SMILES: O=C(OCC#CCSc1nnc(-c2cccc(F)c2)o1)c1ccc(F)cc1

Ki [1]: < 0.01 µM
SMILES: O=C(OCC#CCSc1nnc(-c2cccc3ccccc23)o1)c1sccc1Cl

IC50 [3]: > 100 µM | IC50 [1]: < 0.01 µM | Ki [1]: < 0.01 µM | IC50 [4]: > 100 µM | Ratio IC50 [5]: > 7500 | IC50 [6]: > 30 µM | Ratio IC50 [7]: > 7500 | Ratio IC50 [8]: > 7500 | Ratio IC50 [9]: > 7500
SMILES: O=C(OCC#CCSc1nnc(-c2cccc3ccccc23)o1)c1ccc(F)c(F)c1

Ki [1]: < 0.01 µM
SMILES: O=C(OCC#CCSc1nnc(-c2cccc3ccccc23)o1)c1ccc(Cl)cc1

Ki [1]: < 0.01 µM
SMILES: O=C(OCC#CCSc1nnc(-c2cccc3ccccc23)o1)c1csc2ccccc12
Activity [10]: inactive

Ki [1]: < 0.01 µM
SMILES: O=C(OCC#CCSc1nnc(-c2cccc3ccccc23)o1)c1ccc(F)cc1F

IC50 [1]: < 0.01 µM | Ki [1]: < 0.01 µM | IC50 [6]: > 10 µM
SMILES: O=C(OCC#CCSc1nnc(-c2ccc3ccccc3c2)o1)c1ccc(F)cc1

Ki [1]: < 0.01 µM
SMILES: O=C(OCC#CCSc1nnc(-c2ccc(F)cc2)o1)c1ccc(F)cc1

IC50 [3]: > 100 µM | IC50 [1]: < 0.01 µM | Ki [1]: < 0.01 µM | IC50 [4]: > 100 µM | Ratio IC50 [5]: > 7500 | IC50 [6]: > 15 µM | Ratio IC50 [7]: > 7500 | Ratio IC50 [8]: > 7500 | Ratio IC50 [9]: > 7500
SMILES: O=C(OCC#CCSc1nnc(-c2cccc3ccccc23)o1)c1ccc(OC(F)(F)F)cc1
